Many of the other results were omitted from the sample, so hits are more common in it than they were.
RORa inhibitor: blocks the human nuclear receptor RORA; 65,000 compounds, 0.43% hits; inhibition, % at 10 µM; CHO-K1 Gal4-RORA LBD luciferase reporter, luminescence; P35398;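 active means inhibition above the mean of all tested compounds plus 3 SD, cut at about 52% in these data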;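 further: 0% = RORA-transfected cells with DMSO and 100% = mock-transfected cells lacking RORA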
Target sequence (P35398 whole entry, looked up, the tested form may be a part): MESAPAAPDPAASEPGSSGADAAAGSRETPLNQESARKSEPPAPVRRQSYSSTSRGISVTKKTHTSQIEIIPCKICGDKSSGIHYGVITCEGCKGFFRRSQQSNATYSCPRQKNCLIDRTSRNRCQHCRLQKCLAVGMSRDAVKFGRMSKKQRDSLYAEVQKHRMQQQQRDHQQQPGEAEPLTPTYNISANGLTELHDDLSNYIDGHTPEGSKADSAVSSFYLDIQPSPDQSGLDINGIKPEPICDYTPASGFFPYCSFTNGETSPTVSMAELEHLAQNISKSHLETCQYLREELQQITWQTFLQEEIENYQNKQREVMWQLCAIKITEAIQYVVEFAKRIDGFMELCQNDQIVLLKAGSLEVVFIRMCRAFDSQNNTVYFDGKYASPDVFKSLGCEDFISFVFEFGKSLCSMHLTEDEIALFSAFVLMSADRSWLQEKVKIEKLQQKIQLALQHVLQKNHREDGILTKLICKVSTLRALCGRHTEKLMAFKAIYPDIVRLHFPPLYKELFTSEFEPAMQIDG
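Material: transiently transfected CHO-K1 cells, Gal4-DBD/human RORA-LBD fusion plus 5xGal4-luciferase reporter; doses: single concentration per compound, 10 µM final; incubation: 20 h at 37 °C; detection: luminescence from basal luciferase reporter expression; read-out: % inhibition of basal luciferase versus +RORA/-RORA DMSO controls; replication: tested once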
* hit, by the source's call.

SMILES	RORa inhibitor
COc1ccc(N2CCN(C(=O)CSc3nnc(CNc4ccccc4)o3)CC2)cc1	4
CCOC(=O)c1ccc(Oc2cc(C)nc(SC)n2)cc1	-57
O=C(Cc1ccccc1)Nc1c(C(=O)N2CCOCC2)cnn1-c1ccccc1	-11
CCOC(=O)C1CCCN(c2c(NCCCN3CCCC(C)C3)c(=O)c2=O)C1 (stereo unspecified)	8
Cn1c(SCc2ccc(C#N)cc2Cl)nc2ccccc21	-82
Cc1cc(C)n(-c2ccc3cccc(NS(C)(=O)=O)c3n2)n1	67*
COC(=O)c1nnn(CC(=O)Nc2cccc(Cl)c2)c1C(=O)OC	4
COc1ccccc1C1/C(=C(/O)c2ccc(Cl)cc2)C(=O)C(=O)N1CCN1CCOCC1 (stereo unspecified)	-21
O=C(O)CCCCCN1C(=O)CSC1=S	59*
Cc1nn(CC(=O)Nc2nnc(CC(=O)N3CCCC3)s2)c(=O)c2ccccc12	-12
c1ccc(-c2cccc(-c3ccccn3)n2)nc1	64*
CCOc1ccc(-c2cc(CCCC(=O)NCCc3ccc(OC)c(OC)c3OC)no2)cc1	57*
CCc1ccc(-c2nc(CSCC(=O)NCCCN3CCCC3=O)c(C)o2)cc1	74*
CCOC(=O)c1[nH]c(C)c(C(=O)Nc2ccc(F)cc2)c1C	8
CC(=O)NC(Cc1ccccc1)C(=O)NC1CCN(C(=O)NC2CCCCC2)CC1 (stereo unspecified)	3
O=C(Nc1ccc2c(c1)OCO2)Oc1ccccc1	-8
COc1ccc(S(=O)(=O)Nc2cccc(SC)c2)cc1OC	0
Cc1ccc(C)n1-c1ccc(N2CCOCC2)nc1	12
CC(C)NCC(O)Cn1c2c(c3ccccc31)CCc1c-2cnn1-c1ccccc1 (stereo unspecified)	68*
CN=c1scc(C)n1/N=C/c1ccc(O)cc1O	63*
Cc1ccc(CNC(=O)C2CNc3cc(C)ccc3O2)cc1 (stereo unspecified)	17
CCCCC(=O)N(c1ccc(C)c(C)c1)C1C=CS(=O)(=O)C1 (stereo unspecified)	3
NC(=O)NC1CCCc2c1[nH]c1ccc(Cl)cc21 (stereo unspecified)	10
Nc1nc(CSc2nc3ccccc3s2)nc(N2CCCCC2)n1	-14
O=C(Nc1nc(-c2nc3ccccc3s2)cs1)C1CC1	-51
SMILES	RORa inhibitor
Cc1nc2c(c(=O)n1CC1CCCO1)c1nc3ccccc3nc1n2CC(C)C (stereo unspecified)	18
COc1ccc(-n2c(SCC#N)nnc2-c2ccc(NS(=O)(=O)c3ccc(C)cc3)cc2)cc1	-7
CCCc1cc(=O)[nH]c(Nc2ccc(OC)c(Cl)c2)n1	6
COC(=O)C(O)(NC(=O)NC(C)=O)C(F)(F)F (stereo unspecified)	-28
CC1(C)OC(=O)N(c2cccnc2)C1(C)O (stereo unspecified)	6
O=C(CSc1nccc2ccccc12)N1CCN(Cc2ccc3c(c2)OCO3)CC1	4
CSCCC(NC(=O)c1ccco1)C(=O)O (stereo unspecified)	8
CCC1CCCCN1C(=O)CSc1nc(N)c(NC(=O)c2ccc(OC)c(OC)c2)c(=O)[nH]1 (stereo unspecified)	20
CC1CCCCN1C(=O)C1CC(c2ccc(F)cc2)=NO1 (stereo unspecified)	-49
CCOC(=O)N1CCC(=C2c3ccc(Cl)cc3CCc3cccnc32)CC1	-12
CCN(c1ccccc1)c1ncnc2c1cnn2-c1ccccc1	-59
O=C(Nc1ccc(CN2CCOCC2)cc1)c1cccc(F)c1	-37
Cc1ccc2[nH]c3c(N4CCCCCC4)ncnc3c2c1	78*
Cc1ccc(Sc2oc(/C=N/n3cnnc3)cc2Br)cc1	16
COc1ccc(C)cc1S(=O)(=O)N1CCN(c2cccc(C(F)(F)F)c2)CC1	10
CCCN(CCC)S(=O)(=O)c1ccc(C(=O)Nc2nnc(-c3cccc(OC)c3)o2)cc1	-18
Clc1ccc(-n2ncc3c(N4CCCCCC4)ncnc32)cc1	68*
Cc1ccc2c(c1)N(CC(=O)NCCc1c[nH]c3ccccc13)C(=O)CO2	3
COCCN(CCOC)c1ncnc2c1cnn2-c1ccc(Cl)cc1	-55
CCOc1ccccc1C(=O)Nc1ccc(-c2nnc(-c3ccc(C)cc3)o2)cc1	11
Cc1ccc2c(c1)nnn2C1CCN(S(=O)(=O)c2ccc(C(=O)N3C(C)CCCC3C)cc2)CC1 (stereo unspecified)	63*
CCOC(=O)Cc1csc(NC(=O)CCS(=O)(=O)Cc2ccccc2)n1	-2
O=c1cc(N2CCc3ccccc32)[nH]c(=O)n1Cc1ccc(F)cc1	-10
Nc1nc(N)c2sc3nc4c(cc3c2n1)CCC4	-56
CCc1c(C)nc2ncnn2c1NCCc1ccc(OC)cc1	75*
SMILES	RORa inhibitor
Cc1cc(C)n(S(=O)(=O)c2ccc3ccccc3c2)n1	18
CCOCC(=O)Nc1ccc(S(=O)(=O)Nc2ncccn2)cc1	28
O=C(CCCCn1c(=O)[nH]c2ccccc2c1=O)N1CCN(c2ncccn2)CC1	15
COc1ccc(Oc2ccc(S(=O)(=O)N3CCCCC3)cc2S(=O)(=O)N2CCCCC2)cc1	9
COc1ccc(CCNc2c(C)c(C)nc3ncnn23)cc1	78*
COCc1nc(-c2ccc(-c3ccc(OC)cc3)nc2OC)no1	-49
O=C(O)CNC1=NCCC1	-16
Cc1ccc(OCC(=O)n2nc(C)cc2C)c(Br)c1	3
CCS(=O)(=O)N1CCCC(c2nc(-c3cccc(OC)c3)no2)C1 (stereo unspecified)	-39
CCCCOc1ccc(C2(C)CC(=O)NC2=O)cc1 (stereo unspecified)	-15
COc1cc(CC(NC(C)=O)C(=O)NC2CCN(c3nc(C)cc(C)c3C#N)CC2)cc(OC)c1 (stereo unspecified)	75*
O=C(Nc1ccc2c(c1)OCO2)c1cnn2cccnc12	-61
CCOc1ccc(OCC(=O)Nc2ccc(S(=O)(=O)Nc3cc(C)nc(C)n3)cc2)cc1	-5
Cc1ccc(-c2noc(CCCC(=O)Nc3cccnc3)n2)cc1	53*
C=CCNc1ncnc2c1cnn2-c1cccc(C)c1	-55
N#CC(C#N)=c1ccc2c(c1)NC1(CCCCC1)N=2	58*
Cc1cc(-n2nc(C)cc2C)nc(NS(=O)(=O)c2ccccc2)n1	-6
Cc1ccc(N(CN2C(=O)C3CC=CCC3C2=O)C(=O)c2ccco2)cc1Cl (stereo unspecified)	-22
CSc1nnc(Cn2c(=O)sc3ccccc32)n1-c1ccccc1C	5
COc1nc(-c2ccccc2)cc(-c2ccc(OC)c(OC)c2)n1	-13
Cc1ccc(NC2=Nc3ccccc3CS2)cc1	61*
COC(=O)CN(c1ccc(C)c(Cl)c1)S(C)(=O)=O	-15
CCOC(=O)N1CCC(NC(=O)Cn2cc3c(n2)CCCC3)CC1	-6
CCn1c(SCC(=O)c2c(N)n(C)c(=O)n(C)c2=O)nc2sc(C)c(C)c2c1=O	13
CC1=C(C#N)C(=O)OC(C)(C)C1	-25
SMILES	RORa inhibitor
COc1ccc(S(=O)(=O)N(CC(=O)Nc2cc(C)on2)Cc2ccccc2)cc1	-6
Cn1nnnc1Sc1nc(-c2cccnc2)nc2ccccc12	1
COc1ccc(-c2cc3nc4n(c(=O)c3s2)CCC4)cc1	71*
CCOC(=O)N1CCN(C(=O)CCc2ccc(S(=O)(=O)NCCc3ccccc3)cc2)CC1	6
O=S(=O)(c1ccc(NC2CCCCC2)cc1)N1CCOCC1	12
CC(C)CCn1nnnc1C(c1ccc(F)cc1)N1CCN(C(=O)c2ccco2)CC1 (stereo unspecified)	12
N#Cc1c(N)nc2c(c1-c1ccncc1)CCCCCC2	10
